The structures appear in SMILES notation. Some results are limits rather than exact numbers.

For experiment [1], the target named is Vitamin K-dependent protein C (Homo sapiens, UniProt P04070). The experiment can be described thus: Inhibition of human aPC.
The target in another experiment is Prothrombin (Homo sapiens, UniProt P00734). The experiment in a line: Inhibition of human thrombin activity. The method, boiled down:
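Thrombin counterscreen using its natural substrate, fibrinogen. Result expressed as an IC50.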

Experiment [2] is filed under the species Homo sapiens. The experiment in a line: Increase in thrombin generation in human moderate hemophilia A pooled poor platelet plasma by thrombogram assay at 20 uM. It counts as functional. As to conditions: in the assay text read “20 nM” for “20 uM”. The procedure, abridged: (§1)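 Calibrated automated thrombogram in human moderate hemophilia A platelet-poor plasma (FVIII < 5%). Thrombin generation triggered via the intrinsic coagulation pathway. Inhibitor incubated in the plasma at 10 and 20 nM alongside a 0 nM control. Read-out is the thrombin generation curve and its peak thrombin level (nM).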

For experiment [3], the species on record is Homo sapiens. The experiment in a line: Increase in thrombin generation in human moderate hemophilia A platelet poor plasma by thrombogram assay at 10 uM. As to conditions: in the assay text read “10 nM” for “10 uM”. It counts as functional. The method, boiled down:
as §1

Experiment [4] is filed under the species Homo sapiens. The experiment can be described thus: Increase in thrombin generation in human severe hemophilia A pooled poor platelet plasma at 20 nM relative to control by thrombogram assay.

Sequence of Vitamin K-dependent protein C (P04070 43-197 limits assumed): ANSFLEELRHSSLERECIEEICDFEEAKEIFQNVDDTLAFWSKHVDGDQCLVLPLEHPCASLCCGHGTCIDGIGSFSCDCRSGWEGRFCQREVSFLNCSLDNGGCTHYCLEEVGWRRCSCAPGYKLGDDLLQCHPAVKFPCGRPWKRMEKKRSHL
Sequence of Vitamin K-dependent protein C (P04070 212-461 limits assumed): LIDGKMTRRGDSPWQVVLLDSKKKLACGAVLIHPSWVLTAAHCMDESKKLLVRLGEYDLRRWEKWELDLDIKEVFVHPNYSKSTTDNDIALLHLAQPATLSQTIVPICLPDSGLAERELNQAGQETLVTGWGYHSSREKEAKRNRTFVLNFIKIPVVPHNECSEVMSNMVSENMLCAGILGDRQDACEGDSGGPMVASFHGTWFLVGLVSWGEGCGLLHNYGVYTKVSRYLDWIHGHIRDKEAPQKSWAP

Regarding `N=C(N)c1ccc(CNC(=O)C2(NC(=O)[C@@H](CC3CCCCC3)NCC(=O)O)Cc3ccccc3C2)cc1`, the concentration for half-maximal inhibition (IC50) (as a rule, the midpoint of a concentration-inhibition curve) in experiment [1] came to 0.1 µM; against Prothrombin, 1.25 µM.

`CC(C)[C@@H](NCC(=O)O)C(=O)N[C@H](C(=O)NCc1ccc(C(=N)N)cc1)C(c1ccccc1)c1ccccc1` registered a concentration for half-maximal inhibition (IC50) in experiment [1] of over 33 µM.

In the case of `CC(C)[C@@H](NCC(=O)O)C(=O)N[C@@H](Cc1ccccc1)C(=O)NCc1ccc(C(=N)N)cc1`, the IC50 in experiment [1] was 0.71 µM; on Prothrombin, 13.3 µM.

In the case of `CC[C@@H](NCC(=O)O)C(=O)NC1(C(=O)NCc2ccc(C(=N)N)cc2)Cc2ccccc2C1`, the IC50 in experiment [1] worked out at 2.04 µM; against Prothrombin it was 300 µM.

In the case of `CC(C)(C)[C@@H](NCC(=O)O)C(=O)NC1(C(=O)NCc2ccc(C(=N)N)cc2)Cc2ccccc2C1`, the concentration for half-maximal inhibition (IC50) was found to be 3.83 µM in experiment [1] and 300 µM against Prothrombin.

In the case of `CC(C)[C@@H](NCC(=O)O)C(=O)NC1(C(=O)NCc2ccc(C(=N)N)cc2)Cc2cc3ccccc3cc2C1`, the IC50 is 9.28 µM in experiment [1] and over 300 µM against Prothrombin.

With `N=C(N)c1ccc(CNC(=O)C2(NC(=O)[C@@H](Cc3ccccc3)NCC(=O)O)Cc3ccccc3C2)cc1`, the results for the half-maximal inhibitory concentration (IC50) (in experiment [1]; against Prothrombin) were 11.3 µM and 10 µM, respectively.

In the case of `N=C(N)c1ccc(CNC(=O)C2(NC(=O)[C@@H](NCC(=O)O)C3CCCCC3)Cc3ccccc3C2)cc1`, the 50% inhibitory concentration (IC50) (in experiment [1]; at Prothrombin) was over 33 µM throughout.

On to `N=C(N)c1ccc(CNC(=O)C2(NC(=O)CNCC(=O)O)Cc3ccccc3C2)cc1`, for which the values for the IC50 (in experiment [1]; against Prothrombin) were over 33 µM and 100 µM, respectively.

For `N=C(N)c1ccc(CNC(=O)C2(NC(=O)[C@H](NCC(=O)O)C3CCCCC3)Cc3ccccc3C2)cc1`, the results for the Activity in the experiment listed under Homo sapiens [2], in the experiment listed under Homo sapiens [3] and in the experiment filed under Homo sapiens [4] were 160 nM, 160 nM and 201 nM, respectively. This compound showed an IC50 at Prothrombin of 47 µM.

In the case of `CC(C)[C@@H](NCC(=O)O)C(=O)NC1(C(=O)NCc2ccc(C(=N)N)cc2)Cc2cccc3cccc(c23)C1`, the IC50 in experiment [1] was 0.43 µM; against Prothrombin, over 300 µM.

Take `CCC(C)[C@@H](NCC(=O)O)C(=O)NC1(C(=O)NCc2ccc(C(=N)N)cc2)Cc2ccccc2C1` (some centres undefined): the results for the IC50 (in experiment [1]; on Prothrombin) were 1.12 µM and 85 µM, respectively.

For `CC(C)[C@@H](NCC(=O)O)C(=O)NC1(C(=O)NCc2ccc(C(=N)N)cc2)Cc2ccc3ccccc3c2C1` (some centres undefined), the half-inhibitory concentration (IC50) in experiment [1] amounted to 0.25 µM; against Prothrombin, 0.77 µM.

Regarding `CC(C)(NCC(=O)O)C(=O)NC1(C(=O)NCc2ccc(C(=N)N)cc2)Cc2ccccc2C1`, the IC50 in experiment [1] was 44 µM; against Prothrombin, over 300 µM.

`N=C(N)c1ccc(CNC(=O)C2(NC(=O)C3(NCC(=O)O)CCCC3)Cc3ccccc3C2)cc1`: the figures for the IC50 (in experiment [1]; at Prothrombin) were 53 µM and 4.4 µM, respectively.

For `C[C@@H](NCC(=O)O)C(=O)NC1(C(=O)NCc2ccc(C(=N)N)cc2)Cc2ccccc2C1`, the concentration for half-maximal inhibition (IC50) came out at 9.08 µM in experiment [1] and 33 µM at Prothrombin.

On to `CC(C)C[C@@H](NCC(=O)O)C(=O)NC1(C(=O)NCc2ccc(C(=N)N)cc2)Cc2ccccc2C1`, for which the results for the IC50 (in experiment [1]; against Prothrombin) were 0.75 µM and over 33 µM, respectively.

In the case of `CC(C)[C@@H](NCC(=O)O)C(=O)NC1(C(=O)NCc2ccc(C(=N)N)cc2)Cc2ccccc2-c2ccccc2C1`, the IC50 in experiment [1] was 12.7 µM; against Prothrombin it was over 300 µM.

In the case of `COc1cc2c(cc1OC)CC(NC(=O)[C@H](NCC(=O)O)C(C)C)(C(=O)NCc1ccc(C(=N)N)cc1)C2`, the results for the half-maximal inhibitory concentration (IC50) (in experiment [1]; against Prothrombin) were 10.9 µM and over 33 µM, respectively.

Regarding `CC(C)[C@@H](NCC(=O)O)C(=O)N[C@H](C(=O)NCc1ccc(C(=N)N)cc1)C1Cc2ccccc2C1`, the figures for the IC50 (in experiment [1]; at Prothrombin) were 0.35 µM and over 33 µM, respectively.

Consider `CC(C)[C@@H](NCC(=O)O)C(=O)NC1(C(=O)NCc2ccc(C(=N)N)cc2)Cc2ccccc2C1`, for which the figures for the IC50 (in experiment [1]; against Prothrombin) were 0.8 µM and over 300 µM, respectively.

In the case of `CC(C)[C@@H](NCC(=O)O)C(=O)NC1(C(=O)NCc2ccc(C(=N)N)cc2)Cc2ccncc2C1` (some centres undefined), the 50% inhibitory concentration (IC50) in experiment [1] turned out to be 1.7 µM; against Prothrombin it was 100 µM.

Take `CC(C)[C@@H](NCC(=O)O)C(=O)NC1(C(=O)NCc2ccc(C(=N)N)cc2)Cc2cccnc2C1` (single isomer, unassigned; diastereomer 1): the IC50 worked out at 1.07 µM in experiment [1] and 300 µM on Prothrombin.

Turning to `CC(C)[C@@H](NCC(=O)O)C(=O)NC1(C(=O)NCc2ccc(C(=N)N)cc2)Cc2cccnc2C1` (single isomer, unassigned; diastereomer 2), the values for the IC50 (in experiment [1]; against Prothrombin) were 1.14 µM and 300 µM, respectively.

Values taken from ChEMBL document CHEMBL1145333, “Low molecular weight activated protein C inhibitors as a potential treatment for hemophilic disorders” (J Med Chem, 2006).
